{"source": "ChEMBL document CHEMBL5678798", "about": "(Clin Cancer Res, 2009)", "key": {"A673": {"test_system": "A673", "assay": "Antiproliferative activity against human A673 cells assessed as reduction in cell viability after 72 hrs by CellTiter-Glo assay", "format": "functional, cell-based", "conditions": "A673, 72 h", "procedure,_shortened": "(§1)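 Cells seeded in 96-well plates, left overnight at 37°C, then exposed to a range of test concentrations for 72 h. Viability read by CellTiter-Glo luminescence; IC50 from four-parameter curve fit. Lines kept at 37°C, 5% CO2, in recommended growth medium.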"}, "MCF7": {"test_system": "MCF7", "assay": "Induction of cell cycle arrest in human MCF7 cells assessed as cells accumulation at G1 phase at 1 umol/L incubated for 48 hrs by propidium iodide staining based flow cytometric analysis (reference value: 67%)", "format": "functional", "conditions": "dose 1 µmol/L, at 1 µM", "procedure,_shortened": "(§2)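 COLO 205, MCF-7 or NCI-H929 cells seeded in 96-well plates overnight at 37°C, then exposed to DMSO or increasing compound concentrations for 24 or 48 h. Fixed and stained with propidium iodide (Vindelov method), then analysed by flow cytometry for sub-G1, G1, S and G2-M fractions. Experiment repeated twice.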"}, "[1]": {"target": "Rho-associated protein kinase 1 (Homo sapiens, UniProt Q13464)", "assay": "Inhibition of ROCK1 (unknown origin)"}, "[2]": {"target": "Tyrosine-protein kinase BTK (Homo sapiens, UniProt Q06187)", "assay": "Inhibition of N-terminal His6-tagged recombinant full-length human BTK expressed in baculovirus infected Sf21 cells at 0.3 uM by filter binding assay relative to control", "procedure,_shortened": "(§3)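 Outsourced single-concentration screen in a commercial panel of 233 protein kinases, run as radiometric filter-binding activity assays. Test agent was tested at 0.3 or 3 µmol/L, as given in each line, from a 10 mmol/L DMSO stock. Activity is expressed as percent inhibition relative to control.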"}, "NCI-H929 [3]": {"test_system": "NCI-H929", "assay": "Induction of cell cycle arrest in human NCI-H929 cells assessed as cells accumulation at G1 phase at 1 umol/L incubated for 48 hrs by propidium iodide staining based flow cytometric analysis (reference value: 42%)", "format": "functional", "conditions": "dose 1 µmol/L, at 1 µM", "procedure,_shortened": "as §2"}, "[4]": {"target": "Protein kinase C epsilon type (Homo sapiens, UniProt Q02156)", "assay": "Inhibition of PKCepsilon (unknown origin)"}, "[5]": {"target": "Serine/threonine-protein kinase PLK3 (Homo sapiens) (UniProt Q9H4B4)", "assay": "Inhibition of N-terminal His6-tagged recombinant human Plk3 (19 to 301 residues) expressed in baculovirus infected Sf21 cells at 0.3 uM by filter binding assay relative to control"}, "[6]": {"target": "Rho-associated protein kinase 2 (Homo sapiens) (UniProt O75116)", "assay": "Inhibition of N-terminal His6-tagged recombinant human ROCK-II (11 to 552 residues) expressed in baculovirus infected Sf21 cells at 0.3 uM by filter binding assay relative to control"}, "SK-N-MC": {"test_system": "SK-N-MC", "assay": "Antiproliferative activity against human SK-N-MC cells assessed as reduction in cell viability after 72 hrs by CellTiter-Glo assay", "format": "functional, cell-based", "procedure,_shortened": "as §1"}, "[7]": {"target": "Protein kinase C alpha type (Homo sapiens) (UniProt P17252)", "assay": "Inhibition of N-terminal His6 tagged recombinant full-length human PKCalpha expressed in baculovirus infected Sf21 cells at 3 uM by filter binding assay relative to control", "procedure,_shortened": "as §3"}, "[8]": {"target": "Tyrosine-protein kinase Blk (Mus musculus) (UniProt P16277)", "assay": "Inhibition of N-terminal His6-tagged recombinant full-length mouse Blk expressed in baculovirus infected Sf21 cells at 0.3 uM by filter binding assay relative to control", "procedure,_shortened": "as §3"}, "[9]": {"target": "Serine/threonine-protein kinase TBK1 (Homo sapiens) (UniProt Q9UHD2)", "sequence (Q9UHD2 whole entry)": "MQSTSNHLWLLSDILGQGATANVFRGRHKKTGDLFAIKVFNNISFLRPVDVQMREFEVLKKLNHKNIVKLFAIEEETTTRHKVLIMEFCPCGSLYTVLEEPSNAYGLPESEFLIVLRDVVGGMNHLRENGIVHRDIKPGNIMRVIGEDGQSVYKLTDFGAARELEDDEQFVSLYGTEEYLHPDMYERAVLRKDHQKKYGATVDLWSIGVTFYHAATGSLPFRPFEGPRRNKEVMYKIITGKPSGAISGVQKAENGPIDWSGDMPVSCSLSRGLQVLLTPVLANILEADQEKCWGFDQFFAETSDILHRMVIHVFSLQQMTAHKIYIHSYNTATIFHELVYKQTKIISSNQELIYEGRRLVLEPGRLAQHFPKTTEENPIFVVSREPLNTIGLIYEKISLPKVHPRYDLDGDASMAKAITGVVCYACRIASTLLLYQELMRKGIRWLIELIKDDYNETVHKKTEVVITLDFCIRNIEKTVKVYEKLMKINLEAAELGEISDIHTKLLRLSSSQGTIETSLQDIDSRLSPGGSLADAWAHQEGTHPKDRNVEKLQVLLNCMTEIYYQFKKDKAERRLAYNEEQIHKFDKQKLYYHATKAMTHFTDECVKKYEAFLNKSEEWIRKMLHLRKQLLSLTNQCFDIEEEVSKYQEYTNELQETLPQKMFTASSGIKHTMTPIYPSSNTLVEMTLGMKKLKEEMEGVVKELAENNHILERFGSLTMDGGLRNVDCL", "assay": "Inhibition of N-terminal His6-tagged recombinant full-length human TBK1 expressed in baculovirus infected Sf21 cells at 3 uM by filter binding assay relative to control", "procedure,_shortened": "as §3"}, "[10]": {"target": "Phosphatidylinositol 4,5-bisphosphate 3-kinase catalytic subunit beta isoform (Homo sapiens, UniProt P42338)", "sequence (P42338 whole entry, canonical isoform)": "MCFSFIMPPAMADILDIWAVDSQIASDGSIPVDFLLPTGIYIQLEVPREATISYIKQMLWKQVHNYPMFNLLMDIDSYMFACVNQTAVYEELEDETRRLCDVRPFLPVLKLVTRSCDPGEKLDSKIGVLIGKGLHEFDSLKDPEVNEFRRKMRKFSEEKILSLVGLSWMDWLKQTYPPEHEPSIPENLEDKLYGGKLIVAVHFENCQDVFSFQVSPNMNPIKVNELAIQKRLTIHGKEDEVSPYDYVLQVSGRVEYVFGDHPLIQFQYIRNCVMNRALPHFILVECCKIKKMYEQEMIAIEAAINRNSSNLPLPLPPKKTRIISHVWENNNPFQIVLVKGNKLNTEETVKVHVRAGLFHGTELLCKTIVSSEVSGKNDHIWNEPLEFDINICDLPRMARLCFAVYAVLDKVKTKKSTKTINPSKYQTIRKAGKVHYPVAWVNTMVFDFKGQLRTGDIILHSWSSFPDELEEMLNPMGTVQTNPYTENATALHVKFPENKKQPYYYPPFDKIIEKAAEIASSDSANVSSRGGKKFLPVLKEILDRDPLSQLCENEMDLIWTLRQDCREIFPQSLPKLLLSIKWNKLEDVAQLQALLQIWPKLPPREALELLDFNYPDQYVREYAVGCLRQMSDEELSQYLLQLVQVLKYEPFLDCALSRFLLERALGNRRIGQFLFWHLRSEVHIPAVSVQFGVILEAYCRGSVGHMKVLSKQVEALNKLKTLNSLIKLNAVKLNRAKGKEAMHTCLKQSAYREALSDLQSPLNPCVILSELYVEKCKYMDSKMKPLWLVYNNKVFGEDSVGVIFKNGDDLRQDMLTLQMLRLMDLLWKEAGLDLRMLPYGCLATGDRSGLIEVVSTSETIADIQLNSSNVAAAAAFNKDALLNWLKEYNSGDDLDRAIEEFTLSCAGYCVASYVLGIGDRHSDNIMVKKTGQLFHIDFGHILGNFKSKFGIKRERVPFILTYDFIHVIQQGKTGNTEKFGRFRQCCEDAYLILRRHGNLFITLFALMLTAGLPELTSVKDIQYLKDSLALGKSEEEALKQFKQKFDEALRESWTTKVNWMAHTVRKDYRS", "assay": "Inhibition of PI3Kbeta (unknown origin)"}, "NCI-H929 [11]": {"test_system": "NCI-H929", "assay": "Induction of cell cycle arrest in human NCI-H929 cells assessed as effect on sub-2N-DNA content at 0.03 to 10 uM incubated for 24 to 48 hrs by propidium iodide staining based flow cytometric analysis", "format": "functional", "conditions": "dose 0.03-10 µM, time lower 24.0 hrs, time upper […]", "procedure,_shortened": "as §2"}, "[12]": {"target": "Protein-tyrosine kinase 2-beta (Homo sapiens) (UniProt Q14289)", "sequence (Q14289 whole entry, looked up)": "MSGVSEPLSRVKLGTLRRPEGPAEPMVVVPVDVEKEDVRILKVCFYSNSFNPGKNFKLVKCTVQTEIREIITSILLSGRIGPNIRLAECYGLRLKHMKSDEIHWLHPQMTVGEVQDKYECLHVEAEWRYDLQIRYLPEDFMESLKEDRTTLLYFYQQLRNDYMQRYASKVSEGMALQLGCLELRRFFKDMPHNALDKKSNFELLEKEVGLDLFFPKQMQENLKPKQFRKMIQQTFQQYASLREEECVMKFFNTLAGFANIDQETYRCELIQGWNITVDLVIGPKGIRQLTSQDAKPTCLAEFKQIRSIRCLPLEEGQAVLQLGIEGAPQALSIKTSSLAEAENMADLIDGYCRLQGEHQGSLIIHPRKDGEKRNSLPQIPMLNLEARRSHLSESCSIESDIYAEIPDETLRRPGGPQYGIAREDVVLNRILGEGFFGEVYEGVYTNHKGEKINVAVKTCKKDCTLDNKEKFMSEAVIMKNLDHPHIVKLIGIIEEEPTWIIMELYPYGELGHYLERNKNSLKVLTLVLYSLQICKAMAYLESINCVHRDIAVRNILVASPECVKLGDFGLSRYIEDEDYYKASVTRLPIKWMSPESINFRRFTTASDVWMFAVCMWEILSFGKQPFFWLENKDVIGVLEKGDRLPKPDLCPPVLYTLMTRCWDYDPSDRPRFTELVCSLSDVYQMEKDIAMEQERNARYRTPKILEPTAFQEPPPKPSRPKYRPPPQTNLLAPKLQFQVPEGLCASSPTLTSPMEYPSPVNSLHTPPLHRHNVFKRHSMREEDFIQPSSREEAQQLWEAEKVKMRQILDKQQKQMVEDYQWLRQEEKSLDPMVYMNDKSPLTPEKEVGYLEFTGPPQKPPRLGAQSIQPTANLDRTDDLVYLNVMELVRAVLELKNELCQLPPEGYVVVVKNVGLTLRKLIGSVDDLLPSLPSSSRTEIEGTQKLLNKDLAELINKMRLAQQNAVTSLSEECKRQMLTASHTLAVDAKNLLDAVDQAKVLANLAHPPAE", "assay": "Inhibition of N-Terminal His6-tagged recombinant full-length human Pyk2 expressed in baculovirus infected Sf21 cells at 3 uM by filter binding assay relative to control", "procedure,_shortened": "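KinaseProfiler panel of 233 kinases: radiometric filter-binding activity assays with compound at 0.3 or 3 µmol/L. Read-out is percent inhibition.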"}, "HT-29": {"test_system": "HT-29", "assay": "Antiproliferative activity against human HT-29 cells assessed as reduction in cell viability after 72 hrs by CellTiter-Glo assay", "format": "functional, cell-based", "conditions": "HT-29, 72 h", "procedure,_shortened": "as §1"}, "[13]": {"assay": "Inhibition of recombinant mouse N-terminal 6His-tagged full length P110alpha/full length mouse […] expressed in baculovirus infected Sf21 cells at 3 uM by filter binding assay relative to control", "conditions": "condition cancer"}, "[14]": {"target": "Inhibitor of nuclear factor kappa-B kinase subunit beta (Homo sapiens, UniProt O14920)", "assay": "Inhibition of IKK2 (unknown origin)"}, "[15]": {"target": "Ephrin type-A receptor 1 (Homo sapiens) (UniProt P21709)", "assay": "Inhibition of N-terminal 6His-tagged recombinant human EphA1 (568 to end residues) expressed in baculovirus infected Sf21 cells at 3 uM by filter binding assay relative to control", "procedure,_shortened": "as §3"}, "COLO 205": {"test_system": "COLO 205", "assay": "Antitumor activity against human COLO 205 cells xenografted in nu/nu CD-1 mouse assessed as reduction in tumor growth at 30 mg/kg, po for 21 days relative to control", "format": "functional", "conditions": "COLO 205, 504 h, time 21 day, read-out: TGI", "procedure,_shortened": "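Exponentially growing cells implanted s.c. in the right flank of 8–10-wk-old female athymic nu/nu CD-1 mice. At 150–200 mm3, block-randomized by tumor size into groups of eight. Oral dosing once or twice daily for 21 d; vehicle 20% sulfobutylether-β-cyclodextrin, pH 3.5. Calipers twice weekly; volume = length×width²/2. Growth inhibition = 100×[1 − treated growth/vehicle growth].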"}, "[16]": {"target": "Tyrosine-protein kinase Fer (Homo sapiens, UniProt P16591)", "sequence (P16591 whole entry)": "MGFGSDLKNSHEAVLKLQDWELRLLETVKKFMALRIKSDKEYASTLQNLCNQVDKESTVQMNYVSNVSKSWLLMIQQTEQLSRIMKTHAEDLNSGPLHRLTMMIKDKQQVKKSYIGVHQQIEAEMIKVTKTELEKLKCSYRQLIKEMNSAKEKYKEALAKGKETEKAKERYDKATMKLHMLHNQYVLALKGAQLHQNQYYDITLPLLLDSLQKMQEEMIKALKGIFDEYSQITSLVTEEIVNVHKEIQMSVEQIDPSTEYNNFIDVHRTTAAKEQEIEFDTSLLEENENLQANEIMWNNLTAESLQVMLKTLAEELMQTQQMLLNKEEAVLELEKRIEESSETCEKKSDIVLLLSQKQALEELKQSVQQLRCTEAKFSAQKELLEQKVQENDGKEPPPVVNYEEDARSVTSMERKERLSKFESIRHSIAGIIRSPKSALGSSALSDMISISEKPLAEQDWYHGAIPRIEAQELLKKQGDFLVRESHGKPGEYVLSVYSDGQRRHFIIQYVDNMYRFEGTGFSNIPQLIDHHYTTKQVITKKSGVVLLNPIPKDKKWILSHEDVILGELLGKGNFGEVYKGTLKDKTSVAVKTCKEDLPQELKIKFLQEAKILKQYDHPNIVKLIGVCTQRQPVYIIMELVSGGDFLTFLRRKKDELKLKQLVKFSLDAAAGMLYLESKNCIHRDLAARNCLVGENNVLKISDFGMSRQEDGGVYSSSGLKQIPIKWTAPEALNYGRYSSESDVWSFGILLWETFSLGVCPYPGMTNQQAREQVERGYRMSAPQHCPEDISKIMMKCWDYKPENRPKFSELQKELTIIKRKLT", "assay": "Inhibition of N-terminal His6 tagged recombinant human Fer (541 to end residues) expressed in baculovirus infected Sf21 cells by filter binding assay"}, "HN5": {"test_system": "HN5", "assay": "Antiproliferative activity against human HN5 cells assessed as reduction in cell viability after 72 hrs by CellTiter-Glo assay", "format": "functional, cell-based", "conditions": "HN5, 72 h", "procedure,_shortened": "as §1"}, "[17]": {"target": "High affinity nerve growth factor receptor (Homo sapiens, UniProt P04629)", "assay": "Inhibition of N-terminal His6-tagged recombinant human TrkA (440 to end residues) expressed in baculovirus infected Sf21 cells by filter binding assay"}, "[18]": {"target": "Serine/threonine-protein kinase PLK1 (Homo sapiens) (UniProt P53350)", "sequence (P53350 whole entry)": "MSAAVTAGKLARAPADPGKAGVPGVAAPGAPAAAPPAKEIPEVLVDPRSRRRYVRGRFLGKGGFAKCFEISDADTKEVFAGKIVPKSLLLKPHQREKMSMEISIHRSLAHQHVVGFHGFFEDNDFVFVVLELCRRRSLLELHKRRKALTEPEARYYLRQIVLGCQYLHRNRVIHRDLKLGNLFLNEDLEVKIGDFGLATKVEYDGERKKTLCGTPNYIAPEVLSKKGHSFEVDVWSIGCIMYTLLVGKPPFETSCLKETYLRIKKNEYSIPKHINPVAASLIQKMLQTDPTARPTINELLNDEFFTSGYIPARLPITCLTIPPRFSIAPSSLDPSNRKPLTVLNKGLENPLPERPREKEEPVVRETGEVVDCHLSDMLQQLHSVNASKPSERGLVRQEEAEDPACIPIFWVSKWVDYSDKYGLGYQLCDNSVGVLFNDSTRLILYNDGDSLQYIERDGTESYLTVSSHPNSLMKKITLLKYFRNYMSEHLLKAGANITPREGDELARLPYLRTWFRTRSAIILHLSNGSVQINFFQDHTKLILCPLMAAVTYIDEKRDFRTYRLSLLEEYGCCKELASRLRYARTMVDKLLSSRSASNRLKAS", "assay": "Inhibition of N-terminal 6His-tagged recombinant human Plk1 expressed in baculovirus infected Sf21 cells at 0.3 uM by filter binding assay relative to control", "procedure,_shortened": "as §3"}, "[19]": {"target": "Mitogen-activated protein kinase 11 (Homo sapiens) (UniProt Q15759)", "sequence (Q15759 whole entry, the tested form may be a part)": "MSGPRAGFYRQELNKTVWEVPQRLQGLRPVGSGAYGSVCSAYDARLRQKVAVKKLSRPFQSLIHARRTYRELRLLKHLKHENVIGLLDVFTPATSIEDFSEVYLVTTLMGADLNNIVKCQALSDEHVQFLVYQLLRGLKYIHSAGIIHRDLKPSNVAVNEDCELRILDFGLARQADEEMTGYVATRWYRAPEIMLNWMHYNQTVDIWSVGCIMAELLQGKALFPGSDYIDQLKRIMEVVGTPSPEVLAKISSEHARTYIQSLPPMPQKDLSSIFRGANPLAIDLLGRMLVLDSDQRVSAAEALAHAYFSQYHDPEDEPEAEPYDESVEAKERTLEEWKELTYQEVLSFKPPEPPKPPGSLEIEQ", "assay": "Inhibition of N-terminal GST fusion protein corresponding to full-length human SAPK2b expressed in Escherichia coli at 3 uM by filter binding assay relative to control", "procedure,_shortened": "as §3"}}, "note": "The source made the active and inactive calls. The rule behind the calls is not given here.", "data": [{"smiles": "CCc1cc(Nc2nccc(-c3c(-c4ccc(OC)c(C(=O)Nc5c(F)cccc5F)c4)nc4ccccn34)n2)c(OC)cc1N1CCC(N2CCN(S(C)(=O)=O)CC2)CC1", "values": [{"measurement": "IC50", "setting": "A673", "value": "> 30", "unit": "µM"}, {"measurement": "Activity", "setting": "MCF7", "value": 76, "unit": "%"}, {"measurement": "IC50", "setting": "[1]", "value": "> 10", "unit": "µM"}, {"measurement": "inhibition", "setting": "[2]", "value": 11, "unit": "%"}, {"measurement": "Activity", "setting": "NCI-H929 [3]", "value": 79, "unit": "%"}, {"measurement": "IC50", "setting": "[4]", "value": 10, "unit": "µM"}, {"measurement": "inhibition", "setting": "[5]", "value": -10, "unit": "%"}, {"measurement": "inhibition", "setting": "[6]", "value": -8, "unit": "%"}, {"measurement": "IC50", "setting": "SK-N-MC", "value": 0.043, "unit": "µM"}, {"measurement": "inhibition", "setting": "[7]", "value": 1, "unit": "%"}, {"measurement": "inhibition", "setting": "[8]", "value": 25, "unit": "%"}, {"measurement": "inhibition", "setting": "[9]", "value": 22, "unit": "%"}, {"measurement": "IC50", "setting": "[10]", "value": "> 10", "unit": "µM"}, {"measurement": "Activity", "setting": "NCI-H929 [11]", "value": "inactive"}, {"measurement": "inhibition", "setting": "[12]", "value": 24, "unit": "%"}, {"measurement": "IC50", "setting": "HT-29", "value": 0.104, "unit": "µM"}, {"measurement": "inhibition at 3 µM", "setting": "[13]", "value": 0, "unit": "%"}, {"measurement": "IC50", "setting": "[14]", "value": 13, "unit": "µM"}, {"measurement": "inhibition", "setting": "[15]", "value": 22, "unit": "%"}, {"measurement": "inhibition in vivo at 30 mg/kg", "setting": "COLO 205", "value": 75, "unit": "%"}, {"measurement": "IC50", "setting": "[16]", "value": 0.013, "unit": "µM"}, {"measurement": "IC50", "setting": "HN5", "value": "> 20", "unit": "µM"}, {"measurement": "IC50", "setting": "[17]", "value": 0.701, "unit": "µM"}, {"measurement": "inhibition", "setting": "[18]", "value": -8, "unit": "%"}, {"measurement": "inhibition", "setting": "[19]", "value": 11, "unit": "%"}]}]}
